The nature of assay [1]: Cytotoxicity against human NCI-H1975 cells harboring EGFR T790M mutant assessed as decrease in cell viability after 72 hrs by MTT assay. Format: functional, cell-based. The conditions noted are these: NCI-H1975, 72 h.
Assay [2] addresses Katanin p80 WD40 repeat-containing subunit B1 (Homo sapiens) (UniProt Q9BVA0). Nature of the assay: Binding affinity to katanin p80 subunit in human NCI-H1975 cell lysate using biotin-labeled compound preincubated for 24 hrs followed by streptavidin-conjugated beads addition measured after 2 hrs by immunoblot analysis. It counts as cell-free. Put shortly:
(§1)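 H1975 lysate incubated 24 h with biotinylated probe or with a purine-free linker as control. Bound proteins detected by immunoblot; three independent experiments.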
For orientation: In western blotting, separated proteins are transferred to a membrane and probed.

Assay [3] deals with Katanin p60 ATPase-containing subunit A1 (Homo sapiens) (UniProt O75449). Briefly: Binding affinity to katanin p60 subunit in human NCI-H1975 cell lysate using biotin-labeled compound preincubated for 24 hrs followed by streptavidin-conjugated beads addition measured after 2 hrs by immunoblot analysis. Format: cell-free. Put shortly: as §1
Assay [4] shares this target. Nature of the assay: Induction of katanin p60 subunit-mediated JNK signaling pathway activation in human NCI-H1975 cells assessed as increase in JNK phosphorylation at T183/Y185 and T221/Y223 residues at 300 nM after 9 hrs by phospho-kinase antibody array method. Format: cell-based. Put shortly:
(§2)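 H1975 cells seeded overnight, exposed to 300 nM for 9 h; DMSO-treated cells as controls. Lysates rocked 30 min at 4 °C and spun at 14,000×g for 30 min. Equal BCA-quantified protein applied to a human phospho-kinase antibody array; spot density measured by densitometry.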

For assay [5] the target is unchanged. Briefly: Induction of katanin p60 subunit-mediated microtubule fragmentation in human NCI-H1975 cells assessed as alpha-tubulin level in polymer form at 600 nM after 1 hr by immunoblot analysis (reference value: 63%). Format: cell-based.
The target is the same in assay [6]. Nature of the assay: Induction of katanin p60 subunit-mediated JNK signaling pathway activation assessed as increase in c-Jun phosphorylation level at S63 residues in human NCI-H1975 cells at 300 nM after 6 to 12 hrs by immunoblot analysis. Format: cell-based. Put shortly: (§3)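 H1975 cells treated with 300 nM for 6 h and 12 h, lysed, and phospho-JNK and phospho-c-Jun detected by immunoblot with ECL. Three independent experiments.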

Assay [7] has the same target. Nature of the assay: Induction of katanin p60 subunit-mediated JNK signaling pathway activation in human NCI-H1975 cells assessed as increase in c-Jun phosphorylation at S63 residues at 300 nM after 9 hrs by phospho-kinase antibody array method. Format: cell-based. The method in brief: as §2
For assay [8] the target is unchanged. Briefly: Induction of katanin p60 subunit-mediated JNK signaling pathway activation assessed as increase in phosphorylation level at T183/Y185 residues in human NCI-H1975 cells at 300 nM after 6 to 12 hrs by immunoblot analysis. Format: cell-based. Put shortly: as §3
For assay [9] the target is unchanged. Briefly: Induction of katanin p60 subunit-mediated microtubule fragmentation in human NCI-H1975 cells at 300 nM after 12 hrs by DAPI staining based confocal laser microscopy. It counts as cell-based. Put shortly: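 H1975 cells treated 12 h, fixed in 3.7% cold paraformaldehyde and permeabilized with 0.1% Triton X-100. Stained with anti-α-tubulin at 37 °C for 1 h, then FITC secondary (1:100) at 37 °C for 1 h. Mounted with DAPI and imaged by confocal microscopy.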

Assay [10] has the same target. Nature of the assay: Induction of katanin p60 subunit-mediated microtubule fragmentation in human NCI-H1975 cells assessed as alpha-tubulin level in polymer form at 300 nM after 1 hr by immunoblot analysis (reference value: 63%). It counts as cell-based.
Assay [11] shares this target. Briefly: Induction of katanin p60 subunit-mediated microtubule fragmentation in human NCI-H1975 cells assessed as alpha-tubulin level in soluble form at 600 nM after 1 hr by immunoblot analysis (reference value: 37%). Format: cell-based.
For assay [12] the target is unchanged. Briefly: Induction of katanin p60 subunit-mediated microtubule fragmentation in human NCI-H1975 cells assessed as alpha-tubulin level in soluble form at 300 nM after 12 hrs by gel filtration chromatography/immunoblot analysis. Format: cell-based. Put shortly: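 H1975 cells treated with 300 nM or vehicle for 12 h; soluble extracts made in IP lysis buffer. Run on a Toyopearl HW-65F gel filtration column equilibrated in IP lysis buffer, collecting 0.5 mL fractions. Fractions separated by 10% SDS–PAGE and α-tubulin detected by immunoblot.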
(In general: In gel filtration, larger molecules generally elute earlier.)

Assay [13] has the same target. Nature of the assay: Induction of katanin p60 subunit-mediated microtubule fragmentation in human NCI-H1975 cells assessed as alpha-tubulin level in soluble form at 300 nM after 1 hr by immunoblot analysis (reference value: 37%). It counts as cell-based.

A word on the pIC50: it is −log10 of the IC50, conventionally taken in molar units.

SMILES strings stand for the structures. pIC50: −log10 of the molar value. Activity calls are given as the source filed them. The rule behind the calls is not given here. A value given as a limit tells only on which side of the number the result lay.

Sequence of Katanin p60 ATPase-containing subunit A1 (Homo sapiens) (O75449 whole entry): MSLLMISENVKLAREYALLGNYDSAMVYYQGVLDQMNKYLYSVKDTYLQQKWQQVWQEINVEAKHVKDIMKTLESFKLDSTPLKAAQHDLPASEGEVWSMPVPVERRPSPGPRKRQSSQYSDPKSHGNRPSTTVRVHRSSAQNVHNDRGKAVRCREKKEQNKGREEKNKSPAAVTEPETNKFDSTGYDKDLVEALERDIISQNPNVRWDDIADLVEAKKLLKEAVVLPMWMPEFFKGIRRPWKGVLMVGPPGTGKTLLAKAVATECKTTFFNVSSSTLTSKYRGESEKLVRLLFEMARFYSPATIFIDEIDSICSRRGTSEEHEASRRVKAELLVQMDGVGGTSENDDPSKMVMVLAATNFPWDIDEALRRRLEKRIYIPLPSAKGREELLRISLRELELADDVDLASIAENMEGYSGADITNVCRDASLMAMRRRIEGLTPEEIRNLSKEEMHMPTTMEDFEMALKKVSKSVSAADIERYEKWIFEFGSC
Sequence of Katanin p80 WD40 repeat-containing subunit B1 (Homo sapiens) (Q9BVA0 whole entry): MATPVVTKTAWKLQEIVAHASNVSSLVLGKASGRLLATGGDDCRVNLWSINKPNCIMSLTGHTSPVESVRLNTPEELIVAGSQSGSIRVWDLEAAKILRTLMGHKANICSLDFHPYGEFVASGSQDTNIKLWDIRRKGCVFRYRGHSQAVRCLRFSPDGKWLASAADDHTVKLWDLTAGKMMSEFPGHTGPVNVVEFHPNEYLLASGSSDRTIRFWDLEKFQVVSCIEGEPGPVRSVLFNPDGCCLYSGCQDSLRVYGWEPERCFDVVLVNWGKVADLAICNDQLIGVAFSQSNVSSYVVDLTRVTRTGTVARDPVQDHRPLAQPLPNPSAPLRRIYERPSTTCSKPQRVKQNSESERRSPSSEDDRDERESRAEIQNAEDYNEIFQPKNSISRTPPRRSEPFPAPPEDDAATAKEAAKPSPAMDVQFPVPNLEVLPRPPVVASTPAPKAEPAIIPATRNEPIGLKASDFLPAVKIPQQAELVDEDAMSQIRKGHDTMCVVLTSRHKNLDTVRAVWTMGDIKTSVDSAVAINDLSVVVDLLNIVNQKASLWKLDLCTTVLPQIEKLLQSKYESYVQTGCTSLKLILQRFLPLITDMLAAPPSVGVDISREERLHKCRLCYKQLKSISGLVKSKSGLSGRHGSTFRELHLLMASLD

Take `CCCCCCOc1ccc(-c2nc(C(N)=O)c3[nH]c(=O)n(-c4ccccc4OC)c3n2)cc1`: the pIC50 in [1] is < 5.30.
Still for that read-out and setting: as for `CCOc1ccc(-c2nc(C(N)=O)c3[nH]c(=O)n(-c4cccc(C(=O)O)c4)c3n2)cc1`, the figure is 5.10; as for `CCOc1ccc(-c2nc(C(N)=O)c3[nH]c(=O)n(-c4cccc(C(=O)NCCCCCNC(=O)OC(C)(C)C)c4)c3n2)cc1`, < 5.00; as for `COC(=O)c1cccc(-n2c(=O)[nH]c3c(C(N)=O)nc(-c4ccc(-c5ccccc5)cc4)nc32)c1`, < 4.70.
Regarding `CCOc1ccc(-c2nc(C(N)=O)c3[nH]c(=O)n(-c4cccc(C(=O)NCCCCCNC(=O)CCCC[C@@H]5SC[C@@H]6NC(=O)N[C@@H]65)c4)c3n2)cc1`, in assay [1], the pIC50 is 4.58. Moreover, the result in [2] and in assay [3] was Active.
Consider `CCOc1ccc(-c2nc(C(N)=O)c3[nH]c(=O)n(-c4ccccc4OC)c3n2)cc1`, for which the result in assay [4], in assay [6], in assay [7], in [8], in assay [9] and in assay [12] was Active. Moreover, the Activity worked out at 25% in assay [5], 32% in [10], 75% in [11] and 68% in assay [13].
Take `CCCCOc1ccc(-c2nc(C(N)=O)c3[nH]c(=O)n(-c4ccccc4OC)c3n2)cc1`: the pIC50 in assay [1] was 5.33.
